Assay results: ChEMBL document CHEMBL1671716, “Antimicrobial susceptibility patterns for recent clinical isolates of anaerobic bacteria in South Korea” (2010)
≈ marks a conversion by molar mass, not a printed value.

Key:
[1] = tested on: Prevotella bivia; experiment: Antimicrobial activity against Prevotella bivia assessed as percent susceptible isolates after 48 hrs by agar dilution method; format: functional
How it was run: (§1)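 CLSI agar dilution (M11-A7); inoculum 10^5 CFU applied by replicator; plates incubated anaerobically 48 h at 37°C. For piperacillin-tazobactam, tazobactam held constant at 4 μg/ml.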

[2] = tested on: Anaerococcus prevotii; experiment: Antimicrobial activity against Anaerococcus prevotii assessed as percent susceptible isolates after 48 hrs by agar dilution method; format: functional
[3] = tested on: Parabacteroides distasonis; experiment: Antimicrobial activity against Bacteroides distasonis after 48 hrs by agar dilution method; format: functional
How it was run: (§2)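 MICs on clinical anaerobe isolates by the CLSI agar dilution method. Inoculum of 10^5 CFU applied with a Steers replicator. Plates incubated 48 h at 37°C in an anaerobic chamber.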

[4] = tested on: Actinomyces naeslundii; experiment: Antimicrobial activity against Actinomyces naeslundii assessed as percent resistant isolates after 48 hrs by agar dilution method; format: functional
How it was run: (§3)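 CLSI agar dilution on recent Korean clinical anaerobe isolates. Inoculum 10^5 CFU per spot by replicator. Plates incubated in an anaerobic chamber at 37°C for 48 h. For piperacillin plus tazobactam, tazobactam was held constant at 4 μg/ml. Resistance and susceptibility rates derived from MICs.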

[5] = tested on: Bacteroides fragilis; experiment: Antimicrobial activity against Bacteroides fragilis assessed as percent resistant isolates after 48 hrs by agar dilution method; format: functional; how it was run: as §3
[6] = tested on: Schaalia meyeri; experiment: Antimicrobial activity against Actinomyces meyeri after 48 hrs by agar dilution method; format: functional; how it was run: as §2
[7] = tested on: Eubacterium sp.; experiment: Antimicrobial activity against Eubacterium sp. after 48 hrs by agar dilution method; format: functional; how it was run: as §1
[8] = tested on: Clostridium perfringens; experiment: Antimicrobial activity against Clostridium perfringens assessed as percent susceptible isolates after 48 hrs by agar dilution method; format: functional
[9] = tested on: Schaalia odontolytica; experiment: Antimicrobial activity against Actinomyces odontolyticus after 48 hrs by agar dilution method; format: functional; how it was run: as §2
[10] = tested on: Phocaeicola vulgatus; experiment: Antimicrobial activity against Bacteroides vulgatus assessed as percent resistant isolates after 48 hrs by agar dilution method; format: functional; how it was run: as §3
[11] = tested on: Bacteroides caccae; experiment: Antimicrobial activity against Bacteroides caccae after 48 hrs by agar dilution method; format: functional; how it was run: as §2
[12] = tested on: Anaerococcus prevotii; experiment: Antimicrobial activity against Anaerococcus prevotii assessed as percent resistant isolates after 48 hrs by agar dilution method; format: functional; how it was run: as §3
[13] = tested on: Peptoniphilus asaccharolyticus; experiment: Antimicrobial activity against Peptoniphilus asaccharolyticus after 48 hrs by agar dilution method; format: functional; how it was run: as §1
[14] = tested on: Fusobacterium varium; experiment: Antimicrobial activity against Fusobacterium varium after 48 hrs by agar dilution method; format: functional; how it was run: as §1
[15] = tested on: Eggerthella lenta; experiment: Antimicrobial activity against Eubacterium lentum after 48 hrs by agar dilution method; format: functional; how it was run: as §1
[16] = tested on: Parvimonas micra; experiment: Antimicrobial activity against Peptostreptococcus micros assessed as percent susceptible isolates after 48 hrs by agar dilution method; format: functional; how it was run: as §3
[17] = tested on: Bifidobacterium adolescentis; experiment: Antimicrobial activity against Bifidobacterium adolescentis assessed as percent resistant isolates after 48 hrs by agar dilution method; format: functional; how it was run: as §3
[18] = tested on: Hoylesella oralis; experiment: Antimicrobial activity against Prevotella oralis after 48 hrs by agar dilution method; format: functional; how it was run: as §1
[19] = tested on: Actinomyces naeslundii; experiment: Antimicrobial activity against Actinomyces naeslundii assessed as percent susceptible isolates after 48 hrs by agar dilution method; format: functional
[20] = tested on: Bacteroides thetaiotaomicron; experiment: Antimicrobial activity against Bacteroides thetaiotaomicron assessed as percent resistant isolates after 48 hrs by agar dilution method; format: functional; how it was run: as §3
[21] = tested on: Actinomyces israelii; experiment: Antimicrobial activity against Actinomyces israelii after 48 hrs by agar dilution method; format: functional; how it was run: as §2
[22] = tested on: Bacteroides fragilis; experiment: Antimicrobial activity against Bacteroides fragilis after 48 hrs by agar dilution method; format: functional; how it was run: as §2
[23] = tested on: Clostridioides difficile; experiment: Antimicrobial activity against Clostridium difficile assessed as percent resistant isolates after 48 hrs by agar dilution method; format: functional
[24] = tested on: Bacteroides ovatus; experiment: Antimicrobial activity against Bacteroides ovatus assessed as percent susceptible isolates after 48 hrs by agar dilution method; format: functional
[25] = tested on: Actinomyces israelii; experiment: Antimicrobial activity against Actinomyces israelii assessed as percent susceptible isolates after 48 hrs by agar dilution method; format: functional
[26] = tested on: Peptoniphilus asaccharolyticus; experiment: Antimicrobial activity against Peptoniphilus asaccharolyticus assessed as percent resistant isolates after 48 hrs by agar dilution method; format: functional; how it was run: as §3
[27] = tested on: Fusobacterium mortiferum; experiment: Antimicrobial activity against Fusobacterium mortiferum after 48 hrs by agar dilution method; format: functional; how it was run: as §1
[28] = tested on: Prevotella intermedia; experiment: Antimicrobial activity against Prevotella intermedia assessed as percent susceptible isolates after 48 hrs by agar dilution method; format: functional; how it was run: as §1
[29] = tested on: Peptoniphilus asaccharolyticus; experiment: Antimicrobial activity against Peptoniphilus asaccharolyticus assessed as percent susceptible isolates after 48 hrs by agar dilution method; format: functional; how it was run: as §1
[30] = tested on: Peptostreptococcus anaerobius; experiment: Antimicrobial activity against Peptostreptococcus anaerobius assessed as percent susceptible isolates after 48 hrs by agar dilution method in presence of 4 ug/ml beta-lactamase inhibitor Tazobactam; format: functional; how it was run: as §1
[31] = tested on: Schaalia odontolytica; experiment: Antimicrobial activity against Actinomyces odontolyticus assessed as percent susceptible isolates after 48 hrs by agar dilution method in presence of 4 ug/ml beta-lactamase inhibitor Tazobactam; format: functional; settings: pooled result: one value given for 8 cell lines, strains, targets or settings
[32] = tested on: Bacteroides fragilis; experiment: Antimicrobial activity against Bacteroides fragilis assessed as percent susceptible isolates after 48 hrs by agar dilution method in presence of 4 ug/ml beta-lactamase inhibitor Tazobactam; format: functional
[33] = tested on: Fusobacterium mortiferum; experiment: Antimicrobial activity against Fusobacterium mortiferum after 48 hrs by agar dilution method in presence of 4 ug/ml beta-lactamase inhibitor Tazobactam; format: functional; how it was run: as §1
[34] = tested on: Prevotella buccae; experiment: Antimicrobial activity against Prevotella buccae assessed as percent susceptible isolates after 48 hrs by agar dilution method in presence of 4 ug/ml beta-lactamase inhibitor Tazobactam; format: functional, Segatella buccae; how it was run: as §1
[35] = tested on: Schaalia meyeri; experiment: Antimicrobial activity against Actinomyces meyeri after 48 hrs by agar dilution method in presence of 4 ug/ml beta-lactamase inhibitor Tazobactam; format: functional
How it was run: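 MICs by CLSI agar dilution for piperacillin combined with tazobactam, with tazobactam held constant at 4 μg/ml. Clinical anaerobe isolates inoculated at 10^5 CFU by Steers replicator. Plates kept in an anaerobic chamber at 37°C for 48 h.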

[36] = tested on: Prevotella buccae; experiment: Antimicrobial activity against Prevotella buccae assessed as percent resistant isolates after 48 hrs by agar dilution method in presence of 4 ug/ml beta-lactamase inhibitor Tazobactam; format: functional, Segatella buccae; how it was run: as §3
[37] = tested on: Finegoldia magna; experiment: Antimicrobial activity against Finegoldia magna after 48 hrs by agar dilution method in presence of 4 ug/ml beta-lactamase inhibitor Tazobactam; format: functional; how it was run: as §1
[38] = tested on: Finegoldia magna; experiment: Antimicrobial activity against Finegoldia magna assessed as percent resistant isolates after 48 hrs by agar dilution method in presence of 4 ug/ml beta-lactamase inhibitor Tazobactam; format: functional; how it was run: as §3
[39] = tested on: Prevotella intermedia; experiment: Antimicrobial activity against Prevotella intermedia after 48 hrs by agar dilution method in presence of 4 ug/ml beta-lactamase inhibitor Tazobactam; format: functional; how it was run: as §1
[40] = tested on: Peptostreptococcus anaerobius; experiment: Antimicrobial activity against Peptostreptococcus anaerobius after 48 hrs by agar dilution method in presence of 4 ug/ml beta-lactamase inhibitor Tazobactam; format: functional; how it was run: as §1
[41] = tested on: Phocaeicola vulgatus; experiment: Antimicrobial activity against Bacteroides vulgatus assessed as percent resistant isolates after 48 hrs by agar dilution method in presence of 4 ug/ml beta-lactamase inhibitor Tazobactam; format: functional; how it was run: as §3

## C[C@@H](O)[C@H]1C(=O)N2C(C(=O)O)=C(S[C@@H]3CN[C@H](C(=O)N(C)C)C3)[C@H](C)[C@H]12 [MEROPENEM]
[1]
  Activity: 100%
[2]
  Activity: 100%
[3]
  MIC50: 0.25 µg/mL (≈ 0.652 µM)
  MIC90: 2 µg/mL (≈ 5.22 µM)
[4]
  Activity: 8%
[5]
  Activity: 3%
[6]
  MIC50: 0.125 µg/mL (≈ 0.326 µM)
  MIC90: 2 µg/mL (≈ 5.22 µM)
[7]
  MIC50: 0.125 µg/mL (≈ 0.326 µM)
  MIC90: 2 µg/mL (≈ 5.22 µM)
[8]
  Activity: 100%
[9]
  MIC50: 0.125 µg/mL (≈ 0.326 µM)
  MIC90: 2 µg/mL (≈ 5.22 µM)
[10]
  Activity: 0%
[11]
  MIC50: 0.25 µg/mL (≈ 0.652 µM)
  MIC90: 2 µg/mL (≈ 5.22 µM)
[12]
  Activity: 0%
[13]
  MIC50: ≤ 0.008 µg/mL
  MIC90: 0.03 µg/mL (≈ 0.0782 µM)
[14]
  MIC: 0.008 µg/mL (≈ 0.0209 µM)
[15]
  MIC50: 0.125 µg/mL (≈ 0.326 µM)
  MIC90: 2 µg/mL (≈ 5.22 µM)
[16]
  Activity: 0%
[17]
  Activity: 0%
[18]
  MIC50: 0.125 µg/mL (≈ 0.326 µM)
  MIC90: 0.5 µg/mL (≈ 1.3 µM)
[19]
  Activity: 92%
[20]
  Activity: 0%
[21]
  MIC50: 0.125 µg/mL (≈ 0.326 µM)
  MIC90: 2 µg/mL (≈ 5.22 µM)
[22]
  MIC50: 0.125 µg/mL (≈ 0.326 µM)
  MIC90: 4 µg/mL (≈ 10.4 µM)
[23]
  Activity: 0%
[24]
  Activity: 98%
[25]
  Activity: 92%
[26]
  Activity: 0%
[27]
  MIC: 0.008 µg/mL (≈ 0.0209 µM)
[28]
  Activity: 100%
[29]
  Activity: 100%

## CCN1CCN(C(=O)N[C@@H](C(=O)N[C@@H]2C(=O)N3[C@@H]2SC(C)(C)[C@@H]3C(=O)O)c2ccccc2)C(=O)C1=O [PIPERACILLIN]
[1]
  Activity: 78%
[2]
  Activity: 100%
[30]
  Activity: 100%
[3]
  MIC50: 128 µg/mL (≈ 247 µM)
  MIC90: > 256 µg/mL
[4]
  Activity: 0%
[5]
  Activity: 27%
[6]
  MIC50: 1 µg/mL (≈ 1.93 µM)
  MIC90: 8 µg/mL (≈ 15.5 µM)
[7]
  MIC50: 1 µg/mL (≈ 1.93 µM)
  MIC90: 8 µg/mL (≈ 15.5 µM)
[31]
  Activity: 92%
[8]
  Activity: 100%
[9]
  MIC50: 1 µg/mL (≈ 1.93 µM)
  MIC90: 8 µg/mL (≈ 15.5 µM)
[10]
  Activity: 51%
[32]
  Activity: 97%
[11]
  MIC50: 128 µg/mL (≈ 247 µM)
  MIC90: > 256 µg/mL
[12]
  Activity: 0%
[13]
  MIC50: ≤ 0.06 µg/mL
  MIC90: ≤ 0.06 µg/mL
[33]
  MIC: 0.03 µg/mL
[34]
  Activity: 100%
[35]
  MIC50: 0.5 µg/mL
  MIC90: 8 µg/mL
[36]
  Activity: 0%
[37]
  MIC50: 0.06 µg/mL
  MIC90: 0.125 µg/mL
[14]
  MIC: 0.06 µg/mL (≈ 0.116 µM)
[38]
  Activity: 0%
[15]
  MIC50: 1 µg/mL (≈ 1.93 µM)
  MIC90: 8 µg/mL (≈ 15.5 µM)
[16]
  Activity: 0%
[17]
  Activity: 0%
[18]
  MIC50: 16 µg/mL (≈ 30.9 µM)
  MIC90: 128 µg/mL (≈ 247 µM)
[39]
  MIC50: ≤ 0.03 µg/mL
  MIC90: ≤ 0.03 µg/mL
[19]
  Activity: 92%
[20]
  Activity: 51%
[21]
  MIC50: 1 µg/mL (≈ 1.93 µM)
  MIC90: 8 µg/mL (≈ 15.5 µM)
[40]
  MIC50: 0.25 µg/mL
  MIC90: 16 µg/mL
[22]
  MIC50: 8 µg/mL (≈ 15.5 µM)
  MIC90: > 256 µg/mL
[23]
  Activity: 0%
[24]
  Activity: 42%
[25]
  Activity: 92%
[26]
  Activity: 0%
[27]
  MIC: 0.06 µg/mL (≈ 0.116 µM)
[41]
  Activity: 7%
[28]
  Activity: 100%
[29]
  Activity: 100%
